In brackets after ≈: the same amount, converted by molar mass.
Assays:
Assay type in all cases: functional
Conditions in all cases: read-out: ED50 (the source's name)
[1] = system: TE-671; test: Cytotoxicity against human TE671 cells
Procedure, shortened: (§1)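 In vitro cytotoxicity against a tumor-cell panel. Panel: KB (nasopharyngeal carcinoma), A-549 (human lung carcinoma), HCT-8 (human colon adenocarcinoma), RPMI-7951 (human melanoma), TE-671 (human medulloblastoma) and P-388 (murine leukemia). The procedure follows published protocols.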

[2] = system: P388; test: Cytotoxicity against mouse P388 cells; procedure, shortened: as §1
[3] = system: KB; test: Cytotoxicity against human KB cells; procedure, shortened: as §1
[4] = system: RPMI-7951; test: Cytotoxicity against human RPMI7951 cells; procedure, shortened: as §1
[5] = system: A549; test: Cytotoxicity against human A549 cells; procedure, shortened: as §1
[6] = system: HCT-8; test: Cytotoxicity against human HCT8 cells; procedure, shortened: as §1

| SMILES | EC50 [1] [µg/mL] | EC50 [2] [µg/mL] | EC50 [3] [µg/mL] | EC50 [4] [µg/mL] | EC50 [5] [µg/mL] | EC50 [6] [µg/mL] |
| --- | --- | --- | --- | --- | --- | --- |
| C/C=C(\C)C(=O)O[C@H]1[C@@H](OC(=O)c2ccc(=O)n(C)c2)[C@@H]2OC(=O)[C@@H](C)[C@@H](C)c3ncccc3C(=O)OC[C@]3(C)O[C@@]4([C@H](OC(C)=O)[C@H]3[C@@H](OC(C)=O)[C@@H](OC(C)=O)[C@]14COC(C)=O)[C@]2(C)O [EMARGINATINE G] | > 10 | > 10 | > 10 | > 10 | > 10 | > 10 |
| CC(=O)OC[C@]12[C@H](OC(C)=O)[C@@H](O)[C@@H]3[C@@H](OC(C)=O)[C@@]14O[C@@]3(C)COC(=O)c1cccnc1[C@H](C)[C@H](C)C(=O)O[C@@H]([C@H](OC(=O)c1ccc(=O)n(C)c1)[C@@H]2OC(=O)c1ccccc1)[C@@]4(C)O [EMARGINATINE F] | 0.21 (≈ 0.229 µM) | 0.69 (≈ 0.751 µM) | 0.51 (≈ 0.555 µM) | < 0.1 | 5.5 (≈ 5.99 µM) | 1.29 (≈ 1.4 µM) |
